Results on five molecules are retold here after ChEMBL document CHEMBL1134602, “A new class of symmetric bisbenzimidazole-based DNA minor groove-binding agents showing antitumor activity” (J Med Chem, 2001).

The test system of one test is A2780. Kind of test: Antitumor activity of compound for 96-h exposure in A2780 human ovarian cell line. Type of test: functional, cell-based. As to conditions: A2780, 96 h. The procedure, abridged: (§1)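 Cells grown as monolayers in DMEM with 10% fetal bovine serum, 2 mM glutamine and 0.5 µg/mL hydrocortisone, in 6% CO2. Seeded at 3000-5000/well and attached overnight. Serial drug dilutions (compound dissolved in 10% DMSO) added to quadruplicate wells, 96 h. Fixed with TCA, stained with SRB, absorbance read at 540 nm. IC50 is the concentration giving 50% of control absorbance. Resistance factor is resistant-subline IC50 divided by parent IC50.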

Test [1] concerns CH1. Kind of test: Antitumor activity of compound for 96-h exposure in CH1 human ovarian cell line. Type of test: functional, cell-based. As to conditions: CH1, 96 h. The procedure, abridged:
as §1

In test [2] the test system is SK-OV-3. Kind of test: Antitumor activity of compound for 96-h exposure in SKOV-3 human ovarian cell line. Type of test: functional, cell-based. As to conditions: SK-OV-3, 96 h. The procedure, abridged:
as §1

The test system of another test is A2780cisR. Kind of test: Antitumor activity of compound for 96-h exposure in A2780cisR (acquired resistance to cisplatin) human ovarian cell line. Type of test: functional, cell-based. The procedure, abridged:
as §1

For test [3], the species on record is Mus musculus. The test can be described thus: Total score was determined, adult female nude mice. Type of test: functional.
The test system of test [4] is Mus musculus. The test can be described thus: Activity was determined in ip human tumor xenograft (hallow fiber) assays in adult female nude mice. The test is classed as functional. (In general: In xenograft studies the graft and the host belong to different species.)
Test [5] relates to Mus musculus. Kind of test: Activity was determined in sc human tumor xenograft (hallow fiber) assays, adult female nude mice. The test is classed as functional.
Test [6] concerns SK-OV-3. Kind of test: Growth inhibitory activity of compound for 6-h exposure in SKOV-3 cell line. Type of test: functional, cell-based. As to conditions: Homo sapiens, SK-OV-3, 6 h. The essentials:
(§2)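 SKOV-3 monolayers treated with serially diluted drug in quadruplicate wells. Drug aspirated after 2, 6 or 24 h and replaced with fresh medium for the rest of a 96-h period. Growth measured by TCA fixation, SRB staining and absorbance at 540 nm. IC50 is the concentration halving mean absorbance relative to untreated controls.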

The subject of test [7] is SK-OV-3. The test can be described thus: Growth inhibitory activity of compound for 2-h exposure in SKOV-3 cell line. As to conditions: Homo sapiens, SK-OV-3, 2 h. The test is classed as functional, cell-based. The essentials:
as §2

The nature of test [8]: Resistance factor was determined using the ratio of resistance of resistant cell line and its parent cell line.
Test [9] has as its system CH1. Kind of test: In vivo antitumor activity was determined after a dose of 4 mg/kg (ip) using hollow fiber assay with (ip)implanted CH1 cells. The test is classed as functional, Homo sapiens. The essentials:
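CH1 cells trypsinized, seeded at 1 × 10^7 cells/mL into 2-cm PVDF fibers, heat-sealed and incubated 3 days. Fibers then implanted ip in nude mice. Next day a single 4 mg/kg ip dose given, or vehicle (10% DMSO/90% arachis oil). Fibers retrieved six days later; viable cells measured by MTT absorbance at 540 nm and expressed as % treated/control.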

The next test has as its system OVCAR-3. Kind of test: In vivo antitumor activity was determined after a dose of 4.5 mg/kg (ip) using hollow fiber assay against OVCAR-3 human ovarian carcinoma cells (ip-implanted fibers). The test is classed as functional.
The subject of test [10] is SK-OV-3. Kind of test: Growth inhibitory activity of compound for 24-h exposure in SKOV-3 cell line. Type of test: functional, cell-based. As to conditions: Homo sapiens, SK-OV-3, 24 h. The procedure, abridged: as §2
Test [11] relates to SK-OV-3. Kind of test: Growth inhibitory activity of compound for 96-h exposure in SKOV-3 cell line. The test is classed as functional, cell-based. Conditions: Homo sapiens, SK-OV-3, 96 h. The procedure, abridged: as §1

Each structure is given as a SMILES string.

With `COc1ccc(-c2nc3cc(-c4ccc5[nH]c(-c6ccc(OC)cc6)nc5c4)ccc3[nH]2)cc1`, the IC50 (usually the point on the concentration scale where inhibition reaches its midpoint) with A2780 was found to be 13.5 µM; in the test with CH1 [1], 3.8 µM; with SK-OV-3 [2], 16.5 µM; with A2780cisR, 5.1 µM. In the test listed under Mus musculus [3], this molecule came in with a Total score of 8. Besides, the Ip score in the test with Mus musculus [4] is listed as 8. In the test on Mus musculus [5], this molecule registered a Subcut score of 0.

In the case of `CN(C)CCCOc1ccc(-c2nc3cc(-c4ccc5nc(-c6ccc(OCCCN(C)C)cc6)[nH]c5c4)ccc3[nH]2)cc1`, the IC50 is 0.105 µM with SK-OV-3 [6]; 0.235 µM in the test with A2780; 0.33 µM in the test with SK-OV-3 [7]; 0.24 µM in the test on CH1 [1]; 0.375 µM in the test on SK-OV-3 [2]; 0.115 µM in the test on A2780cisR. The figures for the IC50 in the test on SK-OV-3 [10] and in the test on SK-OV-3 [11] were 0.115 µM and 0.1 µM, respectively. Besides, the RF in [8] is listed as 5.8. Further, the T/C was 0.79 in the test with CH1 [9] and 0.56 in the test with OVCAR-3. This molecule also yielded a Total score in the test filed under Mus musculus [3] of 16. This molecule displayed an Ip score in the test on Mus musculus [4] of 12. The molecule also registered a Subcut score in the test on Mus musculus [5] of 4.

Regarding `Oc1ccc(-c2nc3ccc(-c4ccc5nc(-c6ccc(O)cc6)[nH]c5c4)cc3[nH]2)cc1`, the IC50 in the test with A2780 turned out to be 4.3 µM; with CH1 [1], 1.05 µM; in the test on SK-OV-3 [2], 16 µM; in the test on A2780cisR, 2.7 µM. Further, in the test listed under Mus musculus [3], the Total score was found to be 10. The molecule further yielded an Ip score in the test with Mus musculus [4] of 10. The molecule also had a Subcut score with Mus musculus [5] of 0.

Turning to `COc1cccc2c1C(=O)c1c(O)c3c(c(O)c1C2=O)C[C@@](O)(C(=O)CO)C[C@@H]3O[C@H]1C[C@H](N)[C@H](O)[C@H](C)O1` [DOXORUBICIN], in [8], the RF is on record as 90.

As to `CN1CCN(c2ccc3[nH]c(-c4ccc5[nH]c(-c6ccc(O)cc6)nc5c4)nc3c2)CC1` [HOECHST 33258], the IC50 with A2780 was 12 µM; in the test with CH1 [1], 26.5 µM; in the test with SK-OV-3 [2] it was greater than 100 µM; in the test with A2780cisR, 9.5 µM.
